According to ChEMBL document CHEMBL1139275, “Design, synthesis, and biological evaluation of biotin-labeled (-)-ternatin, a potent fat-accumulation inhibitor against 3T3-L1 adipocytes” (Bioorg Med Chem Lett, 2009):

What was measured:
[1] = test system: 3T3-L1; assay: Cytotoxicity against mouse 3T3L1 cells; format: cell-based
[2] = Cytotoxicity against mouse 3T3L1 cells at 5.2 uM; format: cell-based; conditions: 3T3-L1 cells, read-out: INH
[3] = test system: 3T3-L1; assay: Inhibition of fat accumulation in mouse 3T3L1 cells after 7 days; format: functional, cell-based; conditions: 3T3-L1, 168 h
Outline: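 3T3-L1 cells were exposed to each sample during differentiation, while untreated controls became fully mature adipocytes. Fat accumulation was expressed relative to the controls, and IC50 was taken as the concentration giving 50% inhibition. Values are means of quadruplicate determinations.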

## C#CC[C@@H]1C(=O)N[C@H]([C@H](O)C(C)C)C(=O)N[C@H]([C@@H](C)CC)C(=O)N(C)[C@@H](C)C(=O)N(C)[C@@H](CC(C)C)C(=O)N[C@@H](CC(C)C)C(=O)N(C)[C@@H](C)C(=O)N1C
[1]
  IC50: > 5.2 µM
[2]
  cytotoxicity at 5.2 µM: 54%
[3]
  IC50: 0.019 µM

## CC[C@H](C)[C@H]1NC(=O)[C@@H]([C@@H](C)O)NC(=O)[C@@H](C)N(C)C(=O)[C@H](C)N(C)C(=O)[C@H](CC(C)C)NC(=O)[C@H](CC(C)C)N(C)C(=O)[C@H](C)N(C)C1=O
[3]
  IC50: 3.1 µM

## CC[C@H](C)[C@H]1NC(=O)[C@@H](CO)NC(=O)[C@@H](C)N(C)C(=O)[C@H](C)N(C)C(=O)[C@H](CC(C)C)NC(=O)[C@H](CC(C)C)N(C)C(=O)[C@H](C)N(C)C1=O
[3]
  IC50: 12 µM

## CC[C@H](C)[C@H]1NC(=O)[C@@H]([C@H](O)C(C)C)NC(=O)[C@@H](Cc2cn(CCOCCOCCNC(=O)CCCC[C@@H]3SC[C@@H]4NC(=O)N[C@@H]43)nn2)N(C)C(=O)[C@H](C)N(C)C(=O)[C@H](CC(C)C)NC(=O)[C@H](CC(C)C)N(C)C(=O)[C@H](C)N(C)C1=O
[1]
  IC50: > 86 µM
[3]
  IC50: 46 µM
